# Screening data deposited in PubChem by several laboratories.
# Only some compounds are listed: those with a hit (about 3.8% of all), similar ones and a draw of the others.
# NPY Y1 blocker = blocks the human neuropeptide Y Y1 receptor | HEK293-CNG Y1 cells, membrane potential fluorescence; NPY at EC95, then isoproterenol | inhibition, % at 3.6 µM | actives 1% (n = 200,000);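 active = inhibition above the campaign mean inhibition of all tested compounds plus 3 SD, cut at about 20% in these data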;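 also: 0% = DMSO wells given NPY plus isoproterenol and 100% = isoproterenol alone without NPY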
# Target sequence (P25929 whole entry, looked up): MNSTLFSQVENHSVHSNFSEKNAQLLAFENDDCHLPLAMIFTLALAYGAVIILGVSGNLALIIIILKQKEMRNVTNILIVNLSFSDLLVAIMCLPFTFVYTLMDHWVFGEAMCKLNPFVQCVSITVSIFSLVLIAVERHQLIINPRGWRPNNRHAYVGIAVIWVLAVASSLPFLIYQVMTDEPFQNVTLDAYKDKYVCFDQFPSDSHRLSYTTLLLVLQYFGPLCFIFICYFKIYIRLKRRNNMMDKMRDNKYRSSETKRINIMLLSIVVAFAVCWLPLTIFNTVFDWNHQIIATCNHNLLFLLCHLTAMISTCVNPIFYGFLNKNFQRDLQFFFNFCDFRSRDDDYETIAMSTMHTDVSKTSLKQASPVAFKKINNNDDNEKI
#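 material = HEK293 cells with Y1 receptor plus CNG channel | also added = NPY 25 nM then isoproterenol 1 µM plus Ro 20-1724 25 µM | schedule = dye 3 h, compound 60 min room temperature, stimulation 45 min | measured by = membrane potential fluorescence | benchmarks = high control isoproterenol alone, low control NPY with isoproterenol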
# INS promoter inh = TRM-6 insulin promoter activity inhibition. inhibition, % at 2 µM. actives 0.9% (n = 130,000). AID 1273. TRM-6 cells, insulin promoter-eGFP reporter, imaging; reporter expression induced with tamoxifen;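 active = inhibition above the mean plus 3 SD, with well images judged a real hit on visual review, cut at about 60% in these data, passing the limit was not always enough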
# RAM network inh = inhibitors of the yeast RAM network; S. cerevisiae dse1pr::URA3 reporter, 5-FOA growth OD615, 2 d; analog-sensitive cbk1-as2 kinase mutant strain; inhibition, % at 50 µM; actives 1.8% (n = 190,000);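 active = inhibition above a set limit, 3 SD over mean compound inhibition, cut at about 8.4% in these data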;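 also: 0% = DMSO-only wells with no growth and 100% = 10 µM 1-NA-PP1 full growth; inhibition rescues growth on 5-FOA so higher OD means more RAM inhibition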
# NPY1 pot ag = potentiates or activates human NPY-Y1 receptor; P25929; NPY-Y1 expressing cells, potentiator/agonist activation; activation, % at 3.6 µM; actives 0.37% (n = 220,000); AID 1304; in the data active = activation above about 33%, passing the limit was not always enough;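 also: cells stimulated with NPY at EC10 then isoproterenol at EC100; 0% = low agonist plus stimulus and 100% = saturating agonist plus stimulus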
# NPY2 pot ag = human NPY-Y2 potentiation or agonism, primary screen; actives 0.45% (n = 220,000); activation, % at 3.6 µM; P49146; cells expressing NPY-Y2, potentiator/agonist read-out; in the data active = activation above about 27%;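 also: cells stimulated with NPY near EC25 plus isoproterenol at EC100; 0% = vehicle plus submaximal agonist and 100% = vehicle plus saturating agonist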
# NPY Y2 blocker = NPY-Y2 (human) receptor antagonism. inhibition, % at 2.7 µM. NPY-Y2 expressing cells, antagonist mode. actives 0.99% (n = 140,000). P49146. AID 793; in the data active = inhibition above about 17%;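 also: 0% = vehicle with agonist challenge and 100% = reference antagonist with challenge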
# Active calls of the source: *; i = inactive; · = no result given.
SMILES,NPY Y1 blocker,INS promoter inh,RAM network inh,NPY1 pot ag,NPY2 pot ag,NPY Y2 blocker
Cc1cc(Oc2ccc3ccccc3c2)nc(SCC(=O)c2ccccc2)n1,49.8*,13.2,11.0*,-113.8,-17.3,40.8*
COc1ccc(C(=O)NCc2nnc(SCC(=O)N3CCOCC3)o2)cc1OC,-2.3,42.9,0.6,23.5,-4.6,·
Cc1ccc2c(c1)-c1cc(C)nn1C(c1sccc1C)N2 (centres undefined),11.8,-28.6,10.3*,1.4,4.7,12.4
COc1ccc(CCNc2c([N+](=O)[O-])c(=O)oc3ccccc23)cc1OC,3.5,10.0,0.4,15.3,0.7,1.7
CCOC(=O)C1(Cc2ccc(OC)cc2)CCN(C(=O)CCn2cccn2)CC1,·,·,·,24.3,6.6,·
CSC1=NSC2=NC(=O)/C(=C\c3cccs3)C(=N)N12,2.5,79.3*,0.7,-21.7,-6.5,2.0
Cc1cc(C)cc(C(=O)NC(=S)Nc2ccc3c(c2)OCCO3)c1,6.3,·,2.4,-14.8,-8.7,8.3
CC(C)(C)CC(=O)O/N=C(\N)c1ccncc1,-2.9,·,-0.1,1.9,-9.8,·
C=CCNC1=C(Cl)C(=O)N(c2ccccc2Cl)C1=O,3.3,-22.2,8.9*,-6.0,-15.1,1.5
O=C(O/N=C\c1ccc(N2CCCCC2)c([N+](=O)[O-])c1)c1ccc(Cl)cc1Cl,1.6,·,10.3*,-10.0,4.7,-0.4
O=C(COC(=O)c1ccccc1Nc1ccccc1)NCc1ccccc1,-2.2,·,2.6,-13.3,3.6,3.6
Nc1nc(C(F)(F)F)cc(=O)n1N,0.1,·,-0.5,-12.5,1.0,·
CC(=O)OCCNc1cc(SCc2ccco2)c2nonc2c1[N+](=O)[O-],-7.2,-51.6,9.5*,-15.2,1.3,-1.1
c1ccc(COc2ccc(OCCCN3CCCC3)cc2)cc1,3.2,-20.7,2.0,-25.5,-6.2,5.6
CCCCOC(=O)c1cc(C)nc2ccc(Br)cc12,7.4,39.7,-0.3,100.9*,31.1*,4.2
CCCN1C(=O)NC2(O)C(=O)c3ccccc3C12O (centres undefined),5.6,·,1.1,-11.2,10.5,-3.1
Cc1ccc(S(=O)(=O)N(CC(=O)Nc2ccccc2C(=O)O)c2ccccc2C)cc1,-3.1,40.0,8.7*,10.9,-9.4,·
Cc1noc(C)c1C(=O)NC(C)C1CCCO1 (centres undefined),-3.6,89.3*,0.3,8.8,0.3,1.5
Fc1ccc(-c2csc3ncnc(Nc4ccc(N5CCOCC5)cc4)c23)cc1,-6.6,17.2,0.6,-2.5,8.8,-2.6
CCN(CC)S(=O)(=O)c1ccc2oc(SCc3ccc(F)cc3)nc2c1,4.9,-11.1,10.0*,-13.2,2.8,5.1
CC[C@@H](C(=O)n1nc(C)cc1C)[C@H](NS(=O)(=O)c1ccc(C)cc1)c1ccccc1,-10.6,-43.7,10.0*,-6.6,-4.9,-0.7
CCOC(=O)c1cc(-c2ccc(Cl)cc2)nc2onc(C)c12,2.9,-21.4,9.8*,-7.6,-13.0,1.1
O=C(OCC#CCSc1nnc(-c2ccccc2)o1)c1ccco1,-5.7,-12.5,0.0,-14.9,-0.4,2.7
O=C(CNC(=O)c1cccc(OC(F)F)c1)OCn1nnc2ccccc2c1=O,7.8,·,1.5,19.1,16.7,·
CCOC(=O)c1c(C)c(/C=N/Nc2ccccc2)n(C)c1C,-2.8,35.3,7.0,-1.4,-0.3,·
SMILES,NPY Y1 blocker,INS promoter inh,RAM network inh,NPY1 pot ag,NPY2 pot ag,NPY Y2 blocker
Fc1ccc(Cn2cccc2C2=NC(c3ccccc3)CO2)cc1 (centres undefined),5.7,-45.5,-0.7,-4.3,11.1,·
COc1ccc(N(CC(=O)Nc2nccs2)S(=O)(=O)c2c(C)[nH]c(=O)[nH]c2=O)cc1,5.8,78.6*,5.0,-4.1,-10.9,·
Cc1cnc(C(=O)N2CCc3c([nH]c4ccccc34)C2c2ccc(F)cc2)cn1 (centres undefined),1.1,·,1.7,14.7,-5.1,·
CC(CCc1ccccc1)NCC(O)c1ccc(O)c(C(N)=O)c1 (centres undefined),-14.2,45.5,1.4,116.5*,103.2*,0.7
COc1cc(NC(=O)COC(=O)/C=C/c2ccc(Cl)cc2Cl)cc(OC)c1,4.3,56.7,9.5*,9.8,0.1,3.5
COCCNC(=O)C(c1ccc(F)cc1)N(C(=O)CCC(=O)Nc1nccs1)c1cccc(C)c1 (centres undefined),-4.2,-26.7,9.6*,15.8,-3.5,·
Cc1nc(-c2ccc(S(=O)(=O)N3CCN(CCc4ccccc4)CC3)s2)cs1,·,·,·,-1.7,9.5,·
COc1ccc(C(=O)NCc2ccc3c(c2)OCO3)cc1S(=O)(=O)NCc1ccc(Cl)cc1,1.4,-42.1,5.6,-25.8,8.3,3.6
Cc1ccc(S(=O)(=O)N2CCC(C(=O)Nc3nnc(-c4ccco4)s3)CC2)cc1,-8.1,·,3.3,44.3*,52.2*,0.4
COc1ccc(NC(=O)CSc2nc3ccsc3c(=O)n2CCCCCC(=O)O)cc1,0.1,·,10.7*,-16.5,5.6,·
CCOC(=O)C1(CC2CC2)CCN(S(=O)(=O)/C=C/c2ccccc2)CC1,-3.7,·,6.2,2.4,0.1,·
O=c1[nH]c2cc(NCCO)c([N+](=O)[O-])cc2[nH]1,5.5,·,0.6,2.3,-5.8,·
CC1=[N+](C)N(c2ccccc2)C(=O)C1N=C/C=C/c1ccccc1 (centres undefined),·,·,·,-4.8,-25.3,·
Cc1ccc(-c2cc(C(=O)Nc3ccc(S(=O)(=O)N4CC(C)OC(C)C4)cc3)[nH]n2)c(O)c1 (centres undefined),·,·,·,18.0,0.5,·
O=C(/C=C/c1ccc2c(c1)OCO2)NCCSCc1ccc(Cl)cc1,37.3*,20.0,0.2,-37.4,-16.2,22.6*
c1ccc(-n2ncc3c(NCc4ccc5c(c4)OCO5)ncnc32)cc1,3.7,-406.2,1.1,-10.4,-4.6,8.2
COCCNC(=S)N/N=C/c1ccc(OCc2ccc(C(=O)OC)cc2)c(OC)c1,4.4,28.6,10.1*,6.4,-10.6,7.1
Cc1cccc(-n2c(SCC(=O)N3CC(=O)Nc4ccccc43)nc3ccccc3c2=O)c1,3.0,-15.0,4.1,19.8,5.0,·
Cc1ccc(C)n1-c1sc2c(c1C#N)CCCC2,0.9,58.1,10.1*,-27.6,9.5,2.5
Cc1nccn1CC(=O)N/N=C/c1cccs1,·,·,·,-11.9,10.3,·
CC(Sc1nc(NC(C)(C)C)nc(N(C)C)n1)C(=O)Nc1ccccc1 (centres undefined),5.8,-76.9,2.7,3.2,0.8,·
O=C1C(Cl)=C(N2CCCCC2)C(=O)C(Cl)=C1c1cnc(N2CCCCC2)s1,-0.2,i,9.5*,-0.3,13.8,-2.7
CS(=O)(=O)c1nc(-c2ccc(Br)cc2)cc(-c2ccccc2)c1C#N,2.0,35.7,2.4,13.6,6.9,5.2
